ChEMBL document CHEMBL1128359, “Dicarboxylic acid dipeptide neutral endopeptidase inhibitors” (J Med Chem, 1995)

Biological target: T1, Neprilysin (Rattus norvegicus, UniProt P07861)
T1 sequence (P07861 whole entry): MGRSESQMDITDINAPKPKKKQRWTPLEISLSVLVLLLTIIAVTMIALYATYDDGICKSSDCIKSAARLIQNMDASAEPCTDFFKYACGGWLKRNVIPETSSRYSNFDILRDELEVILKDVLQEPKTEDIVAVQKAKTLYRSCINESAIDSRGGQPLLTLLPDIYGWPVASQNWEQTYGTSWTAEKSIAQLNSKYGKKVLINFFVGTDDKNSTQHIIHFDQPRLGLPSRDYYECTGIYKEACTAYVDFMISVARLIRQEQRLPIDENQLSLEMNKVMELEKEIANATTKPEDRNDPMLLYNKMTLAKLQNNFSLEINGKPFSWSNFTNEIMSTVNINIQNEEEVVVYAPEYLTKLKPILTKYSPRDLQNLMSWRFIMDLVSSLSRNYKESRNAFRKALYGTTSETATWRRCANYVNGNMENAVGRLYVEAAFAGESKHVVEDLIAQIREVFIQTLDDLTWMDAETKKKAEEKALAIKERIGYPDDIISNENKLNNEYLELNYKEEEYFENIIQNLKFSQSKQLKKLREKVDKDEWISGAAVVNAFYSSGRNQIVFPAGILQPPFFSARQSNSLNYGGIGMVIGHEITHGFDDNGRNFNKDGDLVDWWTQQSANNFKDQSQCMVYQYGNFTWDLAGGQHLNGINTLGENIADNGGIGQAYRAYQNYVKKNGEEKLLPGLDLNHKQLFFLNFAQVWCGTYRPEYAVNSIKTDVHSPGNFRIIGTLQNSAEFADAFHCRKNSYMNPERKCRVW
Assay: The compound was tested for inhibition of Neutral endopeptidase by using GAAP as substrate
Settings: not given
Method in brief: (§1)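 Enzyme source was rat kidney cortex membranes (male Sprague-Dawley), 4.0 μg protein, plus 2.5 μg aminopeptidase M, in 50 mM Tris-HCl pH 7.4. Preincubated with inhibitor 10 min at 25 °C, then GAAP added (final 500 μM) for 25 min at 25 °C. Stopped with fast garnet, colour developed 30 min, OD read at 540 nm. Run in duplicate.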

Row | SMILES | IC50 [nM]
1 | O=C(O)CCNC(=O)[C@H](Cc1ccccc1)C[C@@H](Cc1ccccc1)C(=O)O | 1200
2 | O=C(O)CCNC(=O)[C@@H](CCC(=O)O)Cc1ccc(-c2ccccc2)cc1 | 155

Biological target: T1, Neprilysin
Assay: The compound was tested in vitro for inhibition of Neutral endopeptidase by using ANF(atrial natriuretic factor) as substrate
Settings: not given
Method in brief: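 NEP (5.0 μg) preincubated 10 min with inhibitor in 50 mM Tris-HCl pH 7.4. Reaction started with r-ANF (final 20 μM) and run 10 min at 37 °C, then stopped with 0.6% TFA. Substrate loss measured by 3 min isocratic RP-HPLC on a C4 cartridge. Run in duplicate.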

Row | SMILES | IC50 [nM]
3 | O=C(O)CCNC(=O)[C@H](Cc1ccc(-c2ccccc2)cc1)NCP(=O)(O)O | 2

Biological target: T1, Neprilysin
Assay: In vitro inhibition of rat neutral endopeptidase by using GAAP as substrate
Settings: not given
Method in brief: as §1

Row | SMILES | IC50 [nM]
4 | Cc1ccc([C@H](C[C@@H](Cc2ccc(-c3ccccc3)cc2)C(=O)NCCC(=O)O)C(=O)O)cc1 | 54
5 | CO[C@H](C[C@@H](Cc1ccc(-c2ccccc2)cc1)NC(=O)CCCC(=O)O)C(=O)O | 49
6 | CCCC[C@H](C[C@@H](Cc1ccc(-c2ccccc2)cc1)C(=O)NCCC(=O)O)C(=O)O | 66
7 | COc1ccc(C[C@H](C[C@@H](Cc2ccc(-c3ccccc3)cc2)C(=O)NCCC(=O)O)C(=O)O)cc1OC | 54
8 | CO[C@H](C[C@@H](Cc1ccc(-c2ccccc2)cc1)C(=O)NCCC(=O)O)C(=O)O (stereo in doubt; 8g) | 42
9 | C[C@H](C[C@@H](Cc1ccc(-c2ccccc2)cc1)NC(=O)CCCC(=O)O)C(=O)O | 90
10 | O=C(O)C1CCC(NC(=O)C(Cc2ccc(-n3cccc3)cc2)CC(Cc2ccc(-n3cccc3)cc2)C(=O)O)CC1 (stereo not drawn) | 515
11 | C[C@H](C[C@@H](Cc1ccc(-c2ccccc2)cc1)NC(=O)CCCCC(=O)O)C(=O)O | 324
12 | O=C(O)CCNC(=O)[C@H](Cc1ccc(-c2ccccc2)cc1)C[C@@H](Oc1ccccc1)C(=O)O (stereo in doubt; 8f) | > 1000
13 | O=C(O)CCNC(=O)C(Cc1ccc(Oc2ccccc2)cc1)CC(Cc1ccc(Oc2ccccc2)cc1)C(=O)O (stereo not drawn) | 203
14 | CC(C)c1ccc(CC(CC(Cc2ccc(C(C)C)cc2)C(=O)NCCC(=O)O)C(=O)O)cc1 (stereo not drawn) | 489
15 | COCC[C@H](C[C@@H](Cc1ccc(-c2ccccc2)cc1)C(=O)NCCC(=O)O)C(=O)O | 46
16 | C[C@H](C[C@@H](Cc1ccc(-c2ccccc2)cc1)NC(=O)CC(=O)O)C(=O)O | 92
17 | O=C(O)CCNC(=O)C(Cc1ccccc1)CC(Cc1ccccc1)C(=O)O (stereo not drawn) | 1200
18 | O=C(O)CCC(=O)N[C@H](Cc1ccccc1)C[C@@H](Cc1ccccc1)C(=O)O | 4000
19 | O=C(O)CCNC(=O)[C@@H](CCC(=O)O)Cc1ccc(-c2ccccc2)cc1 | 155
20 | COc1ccc(C[C@H](C[C@@H](Cc2ccc(-c3ccccc3)cc2)C(=O)NCC(O)C(=O)O)C(=O)O)cc1OC (stereo partly drawn) | 11
21 | CCCC[C@H](C[C@@H](Cc1ccc(-c2ccccc2)cc1)C(=O)NCC(O)C(=O)O)C(=O)O (stereo partly drawn) | 21
22 | O=C(O)CCNC(=O)C(Cc1ccc(-c2nccs2)cc1)CC(Cc1ccc(-c2nccs2)cc1)C(=O)O (stereo not drawn) | > 1000
23 | O=C(O)CCNC(=O)C(Cc1ccc(-n2cccc2)cc1)CC(Cc1ccc(-n2cccc2)cc1)C(=O)O (stereo not drawn) | 36
24 | C[C@H](C[C@@H](Cc1ccc(-c2ccccc2)cc1)C(=O)NCCC(=O)O)C(=O)O | 41
25 | O=C(O)CCNC(=O)[C@H](Cc1ccc(-c2ccccc2)cc1)C[C@@H](Cc1ccc(-c2nccs2)cc1)C(=O)O | 19
26 | CO[C@H](C[C@@H](Cc1ccc(-c2ccccc2)cc1)C(=O)NCCC(=O)O)C(=O)O (stereo in doubt; 8h) | > 1000
27 | O=C(O)CCNC(=O)C(Cc1ccc(-c2ccccc2)cc1)CC(Cc1ccc(-c2ccccc2)cc1)C(=O)O (stereo not drawn) | 49
28 | O=C(O)CCNC(=O)[C@H](Cc1ccc(-c2ccccc2)cc1)C[C@@H](Oc1ccccc1)C(=O)O (stereo in doubt; 8e) | 44

Biological target: T1, Neprilysin
Assay: The compound was tested in vitro for inhibition of Neutral endopeptidase by using Leu enkephalin as substrate
Settings: not given
Method in brief: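 NEP (30 ng) preincubated 10 min with inhibitor in 50 mM Tris-HCl pH 7.4. Substrate disappearance followed by 6 min isocratic RP-HPLC on a C4 column. Duplicates.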

Row | SMILES | IC50 [nM]
29 | O=C(O)CCNC(=O)[C@H](Cc1ccccc1)C[C@@H](Cc1ccccc1)C(=O)O | 9
30 | O=C(O)CCNC(=O)[C@@H](CCC(=O)O)Cc1ccc(-c2ccccc2)cc1 | 0.7
31 | O=C(O)CCNC(=O)[C@H](Cc1ccc(-c2ccccc2)cc1)NCP(=O)(O)O | 0.81

Biological target: T2, Neprilysin (Rattus norvegicus) (UniProt P07861)
T2 sequence (whole entry): T1 sequence (P07861 whole entry)
Assay: The compound was tested in vitro for inhibition of Neutral endopeptidase by using GAAP as substrate
Settings: concentration not given here
Method in brief: as §1

Row | SMILES | inhibition [%]
32 | O=C(O)C1CCC(NC(=O)C(Cc2ccccc2)CC(Cc2ccccc2)C(=O)O)CC1 (stereo not drawn) | 52
33 | O=C(O)CCNC(=O)C(Cc1ccc(-c2nccs2)cc1)CC(Cc1ccc(-c2nccs2)cc1)C(=O)O (stereo not drawn) | 43
